The target of assay [1] is T1, Vasopressin V2 receptor (Rattus norvegicus, UniProt Q00788). As to the kind of experiment: Compound was tested for its ability to displace [3H]AVP from its specific binding sites in rat Kidney (AVP-V2 receptor). The method in brief:
(§1)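 Radioligand competition with [3H]AVP on plasma membrane preparations, rat liver for V1a and rat kidney for V2. […] Assays run in duplicate. Reported intraassay variation is under 3% and interassay variation under 20%.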

The target in assay [2] is T2, Vasopressin V1a receptor (Rattus norvegicus, UniProt P30560). Put plainly: Compound was tested for its ability to displace [3H]AVP from its specific binding sites in Rat liver (AVP-V1a receptor). The method in brief: as §1
T2 sequence (P30560 whole entry): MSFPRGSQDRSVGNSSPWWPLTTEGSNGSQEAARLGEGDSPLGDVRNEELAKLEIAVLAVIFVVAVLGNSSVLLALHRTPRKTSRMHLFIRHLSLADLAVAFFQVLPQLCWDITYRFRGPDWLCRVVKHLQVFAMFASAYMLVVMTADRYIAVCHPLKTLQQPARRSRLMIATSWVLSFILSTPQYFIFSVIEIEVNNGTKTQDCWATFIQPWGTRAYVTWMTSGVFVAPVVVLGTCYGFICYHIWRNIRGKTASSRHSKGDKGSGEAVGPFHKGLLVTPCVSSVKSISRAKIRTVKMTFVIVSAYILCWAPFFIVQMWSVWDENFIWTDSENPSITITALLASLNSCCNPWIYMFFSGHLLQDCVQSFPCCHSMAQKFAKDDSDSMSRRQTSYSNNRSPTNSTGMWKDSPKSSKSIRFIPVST
Assay [3] concerns Rattus norvegicus. As to the kind of experiment: Dose(mg/kg) required for a 3-fold increase in the 2-h urine volume over the control rats. Type of assay: functional. The method in brief: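 Hydrated conscious rats, compound given orally at three or four doses. Spontaneously voided urine collected every 2 h over 8 h. ED3 (mg/kg) read from the dose–response curve as the dose giving a 3-fold rise in 2-h urine volume over control rats. ">" means no 3-fold rise at the highest dose tested.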

For assay [4], the system named is Rattus norvegicus. As to the kind of experiment: UV values mean 2-h urine volume (mL) when the compound was administered orally at a dose of 10 mg/kg. The conditions noted are these: route oral. In kind it is functional. The method in brief: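 Conscious rats dosed orally at 10 mg/kg, with urine voided spontaneously. The value is urine volume (mL) collected over the first 2 h, given as mean ± SEM of 4 rats and set against control rats (n = 4).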

Assay [5] addresses T1, Vasopressin V2 receptor. Put plainly: Displacement of [3H]-AVP from its AVP-V2 receptor binding site in rat kidney. The method in brief:
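Radioligand competition with [3H]AVP on plasma membrane preparations, rat liver for V1a and rat kidney for V2. Assays run in duplicate. Reported intraassay variation is under 3% and interassay variation under 20%.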

Assay [6] concerns the target T2, Vasopressin V1a receptor. As to the kind of experiment: Displacement of [3H]AVP from AVP-V1a receptor binding site in rat liver. The essentials: as §1
Background: Displacement assays read how much labelled ligand stays bound in the presence of the test substance.

T1 sequence (Q00788 whole entry): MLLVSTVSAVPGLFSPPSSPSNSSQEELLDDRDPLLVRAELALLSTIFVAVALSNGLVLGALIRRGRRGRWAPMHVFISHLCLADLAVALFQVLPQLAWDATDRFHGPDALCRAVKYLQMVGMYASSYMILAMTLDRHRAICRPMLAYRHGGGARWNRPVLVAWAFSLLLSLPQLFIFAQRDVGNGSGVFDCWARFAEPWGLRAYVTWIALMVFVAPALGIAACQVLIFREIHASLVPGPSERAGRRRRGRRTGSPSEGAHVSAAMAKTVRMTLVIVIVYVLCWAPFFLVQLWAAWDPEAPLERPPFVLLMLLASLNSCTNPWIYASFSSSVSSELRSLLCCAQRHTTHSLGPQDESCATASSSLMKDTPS

The term IC50 denotes the point on the concentration scale where inhibition reaches its midpoint. Read a low IC50 as greater potency in that assay. For `CC(=O)O/N=C1\CCCN(C(=O)c2ccc(NC(=O)c3ccccc3C)cc2)c2ccccc21`, the results for the IC50 in assay [1] and in assay [2] were 58 nM and 2300 nM, respectively. Besides, in assay [3], the ED3 was > 30 mg/kg.
As to `CCCNC1CCCN(C(=O)c2ccc(NC(=O)c3ccccc3C)cc2)c2ccccc21` (stereo not drawn), the Activity in assay [4] was 5.6 mL. Also, the IC50 in assay [5] was found to be 50 nM; in assay [6], 890 nM. The same compound registered an ED3 in assay [3] of 6.6 mg/kg.
For `O=C(Nc1ccc(C(=O)N2CCCCc3ccccc32)cc1)Oc1ccccc1`, the IC50 is 790 nM in assay [1] and 7800 nM in assay [2].
`CCCN(C)C1CCCN(C(=O)c2ccc(NC(=O)c3ccccc3C)cc2)c2ccccc21` (stereo not drawn): the Activity in assay [4] amounted to 8.3 mL. For the same compound, the IC50 in assay [5] was determined as 22 nM; in assay [6], 1200 nM. Moreover, the ED3 in assay [3] came out at 4.9 mg/kg.
